Laboratory results reported in ChEMBL document CHEMBL1142995, “Probing the pharmacophore of ginkgolides as glycine receptor antagonists” (J Med Chem, 2007).

Key:
Type in all cases: cell-based
[1] = molecular target: T1, Glycine receptor subunit alpha-1 (Homo sapiens, UniProt P23415); test: Activity at human alpha-1GlyR expressed in HEK293 cells by FMP assay
T1 sequence (P23415 whole entry): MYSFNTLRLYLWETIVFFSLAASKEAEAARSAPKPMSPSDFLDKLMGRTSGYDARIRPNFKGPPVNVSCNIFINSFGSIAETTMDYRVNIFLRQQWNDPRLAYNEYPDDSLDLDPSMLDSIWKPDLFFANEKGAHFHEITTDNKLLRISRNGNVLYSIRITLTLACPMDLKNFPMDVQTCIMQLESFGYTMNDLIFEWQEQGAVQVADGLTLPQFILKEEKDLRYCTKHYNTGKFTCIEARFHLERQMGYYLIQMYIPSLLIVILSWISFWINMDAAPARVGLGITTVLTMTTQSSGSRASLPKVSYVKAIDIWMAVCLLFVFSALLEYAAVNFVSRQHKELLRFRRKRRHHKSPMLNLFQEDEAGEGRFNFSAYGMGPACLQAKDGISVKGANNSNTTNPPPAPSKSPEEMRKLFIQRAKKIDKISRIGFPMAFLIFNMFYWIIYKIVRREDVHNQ
How it was run: (§1)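 Stable HEK293 lines (α1: G418; α1β: G418 + hygromycin B; α2: hygromycin B) plated on poly-D-lysine 16-24 h. Loaded with FMP dye in HBSS/20 mM HEPES pH 7.4, antagonist present, 30 min at 37 °C. Fluorescence ex 530/em 560 nm read up to 1 min after glycine: 200 µM (α1, α1β) or 500 µM (α2). Duplicates, ≥3 experiments; IC50 from maximal responses.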

[2] = molecular target: T1, Glycine receptor subunit alpha-1; test: Activity at human alpha-1-beta-GlyR expressed in HEK293 cells by FMP assay; how it was run: as §1
[3] = molecular target: T2, Glycine receptor subunit alpha-2 (Homo sapiens, UniProt P23416); test: Activity at human alpha-2GlyR expressed in HEK293 cells by FMP assay; how it was run: as §1
T2 sequence (P23416 whole entry): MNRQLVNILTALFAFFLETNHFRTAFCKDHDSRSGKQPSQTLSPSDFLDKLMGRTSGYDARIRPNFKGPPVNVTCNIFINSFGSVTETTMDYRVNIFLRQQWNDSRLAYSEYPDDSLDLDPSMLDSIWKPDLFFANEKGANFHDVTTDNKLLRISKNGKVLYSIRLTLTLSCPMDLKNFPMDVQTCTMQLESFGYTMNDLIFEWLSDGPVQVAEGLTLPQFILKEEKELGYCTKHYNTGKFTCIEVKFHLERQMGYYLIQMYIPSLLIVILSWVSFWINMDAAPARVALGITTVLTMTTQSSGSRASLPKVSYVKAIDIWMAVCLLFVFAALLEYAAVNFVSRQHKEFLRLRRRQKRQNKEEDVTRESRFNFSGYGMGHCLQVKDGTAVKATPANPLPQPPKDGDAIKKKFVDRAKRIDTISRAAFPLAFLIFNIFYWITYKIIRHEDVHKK

[4] = molecular target: T1, Glycine receptor subunit alpha-1; test: Activity at human alpha-1GlyR expressed in HEK293 cells assessed as inhibition of 300 uM glycine-induced current by whole-cell patch clamp experiment

SMILES | IC50 [1] | IC50 [2] | IC50 [3] | IC50 [4]
C[C@@H]1C(=O)O[C@H]2[C@H](O)[C@]34C5OC(=O)[C@@]3(OC3OC(=O)[C@H](O)C34[C@H](C(C)(C)C)[C@@H]5O)[C@@]12O (stereo not given in full) | > 100 µM | > 100 µM | > 100 µM | –
C[C@@H]1C(=O)O[C@H]2[C@H](O)[C@]34[C@@H]5C(=O)O[C@@]3(O[C@@H]3OC(=O)[C@H](O)[C@@]34[C@H](C(C)(C)C)[C@@H]5N=[N+]=[N-])[C@@]12O | 17 µM | 7.4 µM | 29 µM | –
C[C@@H]1C(=O)O[C@H]2C[C@@]34C5C[C@@H](C(C)(C)C)C36C(=O)C(=O)OC6O[C@]4(C(=O)O5)[C@]21O (stereo not given in full) | > 100 µM | > 100 µM | > 100 µM | –
C[C@@H]1CO[C@@H]2C[C@@]34C5C[C@@H](C(C)(C)C)C36C(OC(=O)[C@@H]6O)O[C@]4(C(=O)O5)[C@@]12O (stereo not given in full) | > 100 µM | > 100 µM | > 100 µM | –
C[C@@H]1C(=O)O[C@H]2[C@H](O)[C@@]34C5OC(=O)[C@@]3(OC3OC(=O)[C@H](O)C34[C@H](C(C)(C)C)[C@H]5OS(=O)(=O)C(F)(F)F)[C@@]12O (stereo not given in full) | > 100 µM | > 100 µM | > 100 µM | –
C[C@@H]1C(=O)O[C@H]2[C@H](O)[C@]34C5OC(=O)[C@@]3(OC3OC(=O)[C@H](O)C34[C@H](C(C)(C)C)[C@@H]5OC(=O)Cc3ccccc3)[C@@]12O (stereo not given in full) | > 100 µM | > 100 µM | > 100 µM | –
C[C@@H]1C(=O)OC2[C@@H]3OCO[C@H]4C(=O)OC5OC6(C(=O)OC7C[C@@H](C(C)(C)C)C54[C@]736)[C@]21O (stereo not given in full) | 12 µM | 8.9 µM | 12 µM | –
CC(=O)O[C@H]1C(=O)OC2O[C@@]34C(=O)OC5C[C@@H](C(C)(C)C)C21[C@@]53C[C@@H]1OC(=O)[C@H](C)[C@@H]14 (stereo not given in full) | > 100 µM | > 100 µM | > 100 µM | –
CC1=C2C(=C[C@]34C5OC(=O)[C@@]23OC2OC(=O)[C@H](O)C24[C@H](C(C)(C)C)[C@H]5O)OC1=O (stereo not given in full) | > 100 µM | > 100 µM | > 100 µM | –
C[C@@H]1C(=O)O[C@H]2[C@H](O)[C@]34[C@@H]5C(=O)O[C@@]3(O[C@@H]3OC(=O)[C@H](O)[C@@]34[C@H](C(C)(C)C)[C@@H]5F)[C@@]12O | 7.3 µM | 3.2 µM | 4.6 µM | –
CC1=C2[C@H](C[C@]34[C@H]5C[C@@H](C(C)(C)C)[C@]36[C@@H](OC(=O)[C@@H]6O)O[C@]24OC5=O)OC1=O [3,14-DIDEHYDROGINKGOLIDE A] | 6.2 µM | 3.1 µM | 9.5 µM | –
CC(=O)O[C@H]1C(=O)OC2O[C@@]34C(=O)OC5C[C@@H](C(C)(C)C)C21[C@@]53C[C@@H]1OC(=O)[C@@H](C)[C@@]14O (stereo not given in full) [10-ACETOXY-GINKGOLIDE B] | > 100 µM | > 100 µM | > 100 µM | –
COCO[C@H]1C(=O)O[C@H]2O[C@@]34OC(=O)[C@@H]5C[C@@H](C(C)(C)C)[C@@]21[C@]53C[C@@H]1OC(=O)[C@@H](C)[C@@]14O [10-METHOXYMETHYLOXY-GINKGOLIDE A] | > 100 µM | > 100 µM | > 100 µM | –
C[C@@H]1C(=O)O[C@H]2C[C@@]34[C@H]5C[C@@H](C(C)(C)C)[C@]36[C@@H](OC(=O)[C@@H]6O)O[C@@]4(C(=O)O5)[C@]21O [GINKGOLIDE A] | 1.9 µM | 0.69 µM | 2.1 µM | 3.8 µM
C[C@@H]1C(=O)O[C@H]2C[C@@]34O[C@@H]5OC(=O)[C@H](O)[C@@]56[C@H](C(C)(C)C)[C@H](O)C(OC3=O)[C@]64[C@]21O (stereo not given in full) [GINKGOLIDE J] | 7.1 µM | 4.2 µM | 12 µM | 6.4 µM
C[C@@H]1C(=O)O[C@@H]2[C@H]1[C@@]13OC4OC(=O)[C@H](O)C45[C@H](C(C)(C)C)[C@@H](O)C(OC1=O)[C@]53[C@H]2O (stereo not given in full) [GINKGOLIDE M] | 0.78 µM | 0.56 µM | 1.3 µM | 0.65 µM
C[C@@H]1C(=O)O[C@H]2[C@H](O)[C@@]34[C@H]5C[C@@H](C(C)(C)C)[C@]36[C@@H](OC(=O)[C@@H]6O)O[C@@]4(C(=O)O5)[C@@]12O [GINKOLIDE B] | 2.9 µM | 2.1 µM | 3.7 µM | 1.7 µM
